Activity calls are given as the source filed them. The rule behind the calls is not given here.
Assays:
[1] = system: Panel NCI-60 (60 carcinoma cell lines); assay: Anticancer activity against human Panel NCI-60 (60 carcinoma cell lines) cells assessed as cell growth inhibition at 10 uM incubated for 3 days by methylene blue staining based colorimetric assay relative to control; type: functional; set-up: scale not given: the % may be the effect or the level left; conditions: time 3 day
Method in brief: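 NCI-60 one-dose screen at a single concentration of 10 μM. Read-out is mean growth percentage across the panel; positive values denote cytostatic activity and negative values cytotoxicity.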

[2] = system: Panel NCI-60 (60 carcinoma cell lines); assay: Anticancer activity against human Panel NCI-60 (60 carcinoma cell lines) cells assessed as total cell growth inhibition incubated for 3 days by methylene blue staining based colorimetric assay relative to control; type: functional; conditions: 72 h, time 3 day
Method in brief: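 NCI-60 five-dose screen at five concentrations. […] TGI is the concentration giving total growth inhibition.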

HCT-116 [3] = assay: Induction of apoptosis in human HCT116 cells assessed as increase in cleaved PARP1 level at 5 to 10 uM incubated for 24 hrs by Western blot analysis; type: functional, cell-based; conditions: dose 5-10 µM
Method in brief: (§1)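 HCT116 cells treated 24 h at the indicated concentrations. Lysates normalized by BCA, run on 12.5% SDS-PAGE and transferred to PVDF. Blocked 1 h in 5% milk/PBST, primary antibody against cleaved PARP overnight at 4 °C, then HRP secondary 1:10 000 and ECL detection.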

HCT-116 [4] = assay: Anticancer activity against human HCT-116 cells assessed as cell growth inhibition incubated for 3 days by methylene blue staining based colorimetric assay; type: functional; conditions: HCT-116, 72 h
HT-1080 = assay: Anticancer activity against human HT-1080 cells assessed as cell growth inhibition incubated for 3 days by methylene blue staining based colorimetric assay; type: functional; conditions: HT-1080, 72 h
Method in brief: (§2)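 Cells kept in DMEM with 10% calf or fetal bovine serum plus penicillin/streptomycin (1000 U/ml each) at 37 °C, 5% CO2. Seeded at 5000/well (n = 3), treated next day, then after 3 days fixed/stained 30 min at room temperature with methylene blue saturated in 50% ethanol.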

[5] = system: Panel NCI-60 (60 carcinoma cell lines); assay: Anticancer activity against human Panel NCI-60 (60 carcinoma cell lines) cells assessed as cell growth inhibition incubated for 3 days by methylene blue staining based colorimetric assay relative to control; type: functional; conditions: 72 h, time 3 day
Method in brief: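 NCI-60 five-dose screen at five concentrations. TGI is the concentration giving total growth inhibition.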

[6] = Metabolic stability in human Liver S9 fraction assessed as disappearance of compound and measured after 2 hrs by LC-ESI-MS analysis; type: ADME, subcellular; conditions: s9, 2 h
Method in brief: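 Human liver S9 fraction assay. Substrate 0.02 mM, 0.1 M buffer and 1 mM NADPH preincubated 10 min at 37 °C, then S9 (0.5 mg) added in 1 mL total; run in duplicate. Aliquots taken every 15 min or at 1 h and 2 h, residue taken up in methanol, diluted 1:1 with water and analysed by LC-ESI-MS tracking M+1 ions.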

NCI-H522 = assay: cells; type: functional, cell-based; conditions: Homo sapiens, NCI-H522, 72 h
U2OS = assay: Anticancer activity against human U2OS cells assessed as cell growth inhibition incubated for 3 days by methylene blue staining based colorimetric assay; type: functional; conditions: 72 h; method in brief: as §2
MDA-MB-468 = assay: cells; type: functional, cell-based; conditions: Homo sapiens, MDA-MB-468, 72 h
MDA-MB-231 = assay: Anticancer activity against human MDA-MB-231 cells assessed as cell growth inhibition incubated for 3 days by methylene blue staining based colorimetric assay; type: functional; conditions: MDA-MB-231, 72 h; method in brief: as §2
HCT-116 [7] = assay: Induction of apoptosis in human HCT116 cells assessed as increase in cleaved PARP1 level at 4 to 8 uM incubated for 24 hrs by Western blot analysis; type: functional, cell-based; conditions: dose 4-8 µM; method in brief: as §1
HeLa = assay: cells; type: functional, cell-based; conditions: Homo sapiens, 72 h

| SMILES | IC50 (HCT-116 [4]) [µM] | other results |
| --- | --- | --- |
| O=C(CCCCCCNC(=O)C(O)(O)C(F)(F)F)Nc1ncc(-c2ccc(Br)cc2)s1 | – | Activity [1]: -11.47%; TGI [2]: 11.4 µM; Activity (HCT-116 [3]): Active |
| O=C(CCCCCCNC(=O)C(O)(O)C(F)(F)F)Nc1cccc(Br)c1 | 3.06 | – |
| O=C(CCCCCCNC(=O)C(O)(O)C(F)(F)F)Nc1nc2ccc(F)cc2s1 | 6.47 | – |
| O=C(CCCCCCNC(=O)C(O)(O)C(F)(F)F)Nc1nc2ccc(Br)cc2s1 | 10.3 | – |
| O=C(CCCCCCNC(=O)C(O)(O)C(F)(F)F)Nc1cccc2ccccc12 | 6.48 | – |
| O=C(CCCCCCCNC(=O)c1cc(=O)c(O)co1)Nc1ccccc1 | > 100 | – |
| C/C(=N\O)C(=O)NCCCCC(=O)Nc1ccccc1 | > 100 | – |
| O=C(CCCCCCC(=O)Nc1ccccc1)NO [VORINOSTAT] | – | IC50 (HT-1080): 3.56 µM |
| OC(c1c(F)c(F)c(-n2cc(-c3ccccc3)nn2)c(F)c1F)C(F)(F)F (stereo not given) | > 100 | – |
| O=C(CCCCCCNC(=O)C(O)(O)C(F)(F)F)Nc1ccccc1 | 9.14 | – |
| Cc1ccc(S(=O)(=O)Nc2ccc(NC(=O)CCCCCCNC(=O)C(O)(O)C(F)(F)F)cc2)cc1 | 17.2 | – |
| C/C(=N\O)C(=O)NCCCCCC(=O)Nc1ccccc1 | > 100 | – |
| O=C(CCCCCCNC(=O)C(O)(O)C(F)(F)F)Nc1ccc(C(=O)c2ccccc2)cc1 | > 40 | – |
| O=C(CCCCCCNC(=O)C(O)(O)C(F)(F)F)Nc1ncc(-c2ccccc2)s1 | – | Activity [1]: -10.06% |
| Cc1nc(NC(=O)CCCCCCNC(=O)C(O)(O)C(F)(F)F)sc1-c1ccccc1 | 10.1 | – |
| O=C(CCCCCNC(=O)c1cc(=O)c(O)co1)Nc1ccccc1 | > 100 | – |
| O=C(CCCCCCNC(=O)C(O)(O)C(F)(F)F)Nc1nc2ccc(Br)cc2o1 | 12.1 | – |
| COc1cc(NC(=O)CCCCCCNC(=O)C(O)(O)C(F)(F)F)cc(OC)c1OC | 14.1 | – |
| O=C(CCCCCCNC(=O)C(O)(O)C(F)(F)F)Nc1ccc(Cl)cc1 | 4.23 | Activity [1]: 15.99%; GI50 [5]: 5.13 µM; TGI [2]: 26.9 µM |

| SMILES | IC50 (HCT-116 [4]) [µM] | other results |
| --- | --- | --- |
| O=C(CCCCCCNC(=O)C(O)(O)C(F)(F)F)Nc1c(F)cc(F)cc1F | 22.2 | – |
| COc1ccc(OC)c(NC(=O)CCCCCCNC(=O)C(O)(O)C(F)(F)F)c1 | 3.87 | Activity [1]: 35% |
| NC(=O)C(=O)NCCCCC(=O)Nc1ccccc1 | > 100 | – |
| O=C(CCCCNC(=O)C(O)(O)C(F)(F)F)Nc1ccccc1 | 20.3 | – |
| O=C(CCCCCNC(=O)c1ccc[nH]1)Nc1ccccc1 | > 100 | – |
| O=C(CCCCCCNC(=O)C(O)(O)C(F)(F)F)Nc1nccs1 | 10.8 | Stability [6]: Stable |
| O=C(CCCNC(=O)C(O)(O)C(F)(F)F)Nc1ccccc1 | 34.8 | – |
| NC(=O)C(=O)NCCCCCCCC(=O)Nc1ccccc1 | > 100 | – |
| CC(=O)c1ccc(NC(=O)CCCCCCNC(=O)C(O)(O)C(F)(F)F)cc1 | 12.1 | – |
| COc1ccc2sc(NC(=O)CCCCCCNC(=O)C(O)(O)C(F)(F)F)nc2c1 | 2.18 | IC50 (NCI-H522): 3.23 µM; IC50 (HT-1080): 2.28 µM; IC50 (U2OS): 3.29 µM; IC50 (MDA-MB-468): 3.65 µM; IC50 (MDA-MB-231): 0.81 µM; Activity [1]: -4.91%; GI50 [5]: 1.23 µM; TGI [2]: 12.3 µM; Activity (HCT-116 [7]): Active |
| O=C(CCCCCCNC(=O)C(O)(O)C(F)(F)F)Nc1ccc(F)cc1 | 7.57 | – |
| O=C(CCCCCCNC(=O)C(O)(O)C(F)(F)F)Nc1nc(-c2ccccc2)c(-c2ccccc2)s1 | 29.9 | – |
| CC(=O)C(=O)NCCCCCCC(=O)Nc1ccccc1 | > 100 | – |
| COc1ccc(-c2cnc(NC(=O)CCCCCCNC(=O)C(O)(O)C(F)(F)F)s2)cc1 | – | TGI [2]: 8.51 µM |
| O=C(CCCCCCC(O)C(F)(F)F)Nc1ccccc1 (stereo not given) | > 40 | – |
| O=C(CCCCCCNC(=O)C(O)(O)C(F)(F)F)Nc1ccc(S(F)(F)(F)(F)F)cc1 | 9.11 | – |
| O=C(CCCCCCNC(=O)C(O)(O)C(F)(F)F)Nc1nc2ccccc2o1 | 3.45 | – |
| NC(=O)C(=O)NCCCCCC(=O)Nc1ccccc1 | > 100 | – |
| O=C(CCCCCCNC(=O)C(O)(O)C(F)(F)F)Nc1nc2ccccc2s1 | 2.37 | IC50 (NCI-H522): 2.86 µM; IC50 (HT-1080): 2.65 µM; IC50 (HeLa): 1.52 µM; IC50 (U2OS): 1.41 µM; IC50 (MDA-MB-468): 1.31 µM; IC50 (MDA-MB-231): 1.83 µM; Activity [1]: -2.45%; GI50 [5]: 3.39 µM; TGI [2]: 21.4 µM |

| SMILES | IC50 (HCT-116 [4]) [µM] | other results |
| --- | --- | --- |
| O=C(CCCCCCNC(=O)C(O)(O)C(F)(F)F)Nc1ccccc1Br | 14.5 | – |
| O=C(CCCCCCNC(=O)C(O)(O)C(F)(F)F)Nc1ccncc1 | 6.67 | – |
| COc1ccc2nc(NC(=O)CCCCCCNC(=O)C(O)(O)C(F)(F)F)sc2c1 | 7.56 | – |
| COc1cccc(NC(=O)CCCCCCNC(=O)C(O)(O)C(F)(F)F)c1 | 6.11 | – |
| O=C(CCCCCCNC(=O)c1cc(=O)c(O)co1)Nc1ccccc1 | > 100 | – |
| O=C(CCCCCCNC(=O)C(O)(O)C(F)(F)F)Nc1ccc(F)cc1F | 18.5 | – |
| COc1ccccc1NC(=O)CCCCCCNC(=O)C(O)(O)C(F)(F)F | 10.1 | – |
| CC(=O)C(=O)NCCCCCC(=O)Nc1ccccc1 | > 100 | – |
| O=C(CCCCCCNC(=O)C(O)(O)C(F)(F)F)Nc1nc2ccc(Cl)cc2s1 | 11 | – |
| CC(=O)C(=O)NCCCCC(=O)Nc1ccccc1 | > 100 | – |
| O=C(CCCCCCNC(=O)C(O)(O)C(F)(F)F)Nc1ccc(-c2ccccc2)cc1 | – | Activity [1]: 2.1%; TGI [2]: 15.1 µM |
| C/C(=N\O)C(=O)NCCCCCCC(=O)Nc1ccccc1 | > 100 | – |
| CCOc1ccc(-c2cnc(NC(=O)CCCCCCNC(=O)C(O)(O)C(F)(F)F)s2)cc1 | 4.05 | – |
| OC(O)(c1c(F)c(F)c(-n2cc(-c3ccccc3)nn2)c(F)c1F)C(F)(F)F | > 100 | – |
| O=C(CCCCCCNC(=O)C(O)C(F)(F)F)Nc1nccs1 (stereo not given) | > 40 | Stability [6]: Stable |
| O=C(CCCCNC(=O)c1cc(=O)c(O)co1)Nc1ccccc1 | > 100 | – |
| O=C(CCCCCCCNC(=O)C(O)(O)C(F)(F)F)Nc1ccccc1 | 41.7 | – |
| O=C(CCCCCCNC(=O)C(O)(O)C(F)(F)F)Nc1ccc(Br)cc1 | – | Activity [1]: 2.58%; GI50 [5]: 3.16 µM; TGI [2]: 20.9 µM |

— ChEMBL document CHEMBL5247600, “Rational design of metabolically stable HDAC inhibitors: An overhaul of trifluoromethyl ketones” (Eur J Med Chem, 2022)
